Assay results published in ChEMBL document CHEMBL4033790, “Design and Synthesis of Novel Deuterated Ligands Functionally Selective for the γ-Aminobutyric Acid Type A Receptor (GABAAR) α6 Subtype with Improved Metabolic Stability and Enhanced Bioavailability” (J Med Chem, 2018).
Converted amounts (≈) assume the structure as drawn. The source made the active and inactive calls. No cut-off for these calls is given here.

How the values were obtained:
[1] = Drug metabolism in human liver microsomes assessed as CYP450 mediated-O-demethylated 7-hydroxy-2-(4-methoxyphenyl)-2H-pyrazolo[4,3-c]quinolin-3(5H)-one metabolite formation after 60 mins by LC-MS analysis; format: ADME; settings: 1 h
How it was run: (§1)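 The 60-min samples from the human or mouse liver microsome incubations (10 µM compound, 0.5 mg/mL protein, NADPH regenerating system, 37 °C, pH 7.4) were run on LC-MS in SIM mode with dual ESI/APCI ionization. The method was calibrated to each component's retention time and mass, and the peak intensities of the parent and O-demethylated metabolites were measured.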

[2] = Cmax in Wistar rat brain at 10 mg/kg, ip administered as single dose measured at 5 to 720 mins post dose by HPLC-MS/MS analysis; format: ADME, organism-based; design: dose 10 mg/kg, route intraperitoneal
How it was run: (§2)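 Male Wistar rats (250-350 g) given a single 10 mg/kg i.p. dose of a 5 mg/ml suspension in 85% distilled water, 14% propylene glycol, 1% Tween 80. Three rats per time point (5, 20, 60, 180, 720 min). Blood and brain were collected after sacrifice. Drug was recovered by solid phase extraction and quantified by HPLC-MS/MS.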

[3] = Drug metabolism in mouse liver microsomes assessed as CYP450 mediated-O-demethylated 7-hydroxy-2-(4-hydroxyphenyl)-2H-pyrazolo[4,3-c]quinolin-3(5H)-one metabolite formation after 60 mins by LC-MS analysis; format: ADME; settings: 1 h; how it was run: as §1
[4] = Metabolic stability in mouse liver microsomes assessed as parent compound remaining at 10 uM after 60 mins by LC-MS analysis; format: ADME, microsome; settings: read-out: Stability
How it was run: (§3)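 The 60 min samples of the microsomal incubation (10 μM compound, human or mouse liver microsomes at 0.5 mg/mL, NADPH regenerating system, 37 °C) were analysed by LC-MS. Detection used SIM mode with dual ESI/APCI ionization, calibrated to the retention times and masses of the parent and its O-demethylated metabolites. Peak intensities were measured.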

[5] = target: Voltage-gated inwardly rectifying potassium channel KCNH2 (Homo sapiens, UniProt Q12809); assay: Displacement of [3H]-dofetilide from human ERG expressed in HEK cell membranes at >10 uM after 60 to 90 mins by scintillation counting
[6] = Terminal elimination half-life in Wistar rat brain at 10 mg/kg, ip administered as single dose by HPLC-MS/MS analysis; format: ADME, organism-based; settings: read-out: beta t1/2 (converted)
How it was run: (§4)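 Male Wistar rats (250–350 g) received a single i.p. dose of 10 mg/kg as a 5 mg/ml suspension in 85% water, 14% propylene glycol and 1% Tween 80. Three rats per time point were sacrificed at 5, 20, 60, 180 and 720 min for plasma and brain. Samples were cleaned up by solid-phase extraction and quantified by HPLC-MS/MS.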

[7] = AUC (0 to 12 hrs) in Wistar rat plasma at 10 mg/kg, ip administered as single dose by HPLC-MS/MS analysis; format: ADME, organism-based; design: time < 12 hr, dose 10 mg/kg, route intraperitoneal
Liver = assay: Half life in human liver microsomes at 10 uM by LC-MS/MS analysis; format: ADME, microsome
How it was run: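 Compound at 10 μM final was preincubated 5 min at 37 °C with NADPH regenerating system in phosphate buffer, pH 7.4. Human or mouse liver microsomes (0.5 mg/mL protein) were added to start the reaction. Samples were taken at 0 (no microsomes) and 10–60 min and measured by LC-MS/MS against an internal standard. Half-life = 0.693/k, with k the slope of ln peak-area ratio versus time. Three experiments, each in duplicate.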

Brain = assay: AUC (0 to 12 hrs) in Wistar rat brain at 10 mg/kg, ip administered as single dose by HPLC-MS/MS analysis; format: ADME, organism-based; design: dose 10 mg/kg, time < 12 hr, route intraperitoneal; settings: in vivo
[8] = Cmax in Wistar rat plasma at 10 mg/kg, ip administered as single dose measured at 5 to 720 mins post dose by HPLC-MS/MS analysis; format: ADME, organism-based; design: dose 10 mg/kg, route intraperitoneal; how it was run: as §2
[9] = Drug metabolism in human liver microsomes assessed as CYP450 mediated-O-demethylated 7-hydroxy-2-(4-hydroxyphenyl)-2H-pyrazolo[4,3-c]quinolin-3(5H)-one metabolite formation after 60 mins by LC-MS analysis; format: ADME; settings: 1 h; how it was run: as §1
[10] = Tmax in Wistar rat brain at 10 mg/kg, ip administered as single dose by HPLC-MS/MS analysis; format: ADME, organism-based; how it was run: as §4
[11] = Metabolic stability in human liver microsomes assessed as parent compound remaining at 10 uM after 60 mins by LC-MS analysis; format: ADME, microsome; settings: read-out: Stability; how it was run: as §3
Mus musculus = assay: Neurotoxicity in Swiss Webster mouse assessed as induction of motor impairment at 40 mg/kg administered via oral gavage measured after 10 to 60 mins by rotarod method; format: toxicity, organism-based; settings: in vivo
How it was run: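 Female mice were given a single oral gavage dose of 40 mg/kg, either in 50% PBS/40% propylene glycol/10% DMSO or, for poorly soluble compounds, in 2% polyethylene glycol plus 2.5% hydroxymethyl cellulose. Rotarod performance was tested 10, 30 and 60 min after dosing, with diazepam 5 mg/kg as positive control.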

[12] = Drug metabolism in human liver microsomes assessed as CYP450 mediated-O-demethylated 2-(4-hydroxyphenyl)-7-(trideuteriomethoxy)-5H-pyrazolo[4,3-c]quinolin-3-one metabolite formation after 60 mins by LC-MS analysis; format: ADME; settings: 1 h; how it was run: as §1
[13] = Drug metabolism in mouse liver microsomes assessed as CYP450 mediated-O-demethylated 2-(4-hydroxyphenyl)-7-(trideuteriomethoxy)-5H-pyrazolo[4,3-c]quinolin-3-one metabolite formation after 60 mins by LC-MS analysis; format: ADME; settings: 1 h; how it was run: as §1
HEK-293T = assay: Cytotoxicity against HEK293T cells assessed as reduction in cell viability up to 400 uM after 48 hrs by CellTiter-Glo assay; format: cell-based; settings: human
How it was run: (§5)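 HEK293T and HepG2 cells grown in high-glucose DMEM with non-essential amino acids, 10 mM HEPES, penicillin/streptomycin and 10% heat-inactivated FBS. Cells were harvested with trypsin and plated; compound was pin-transferred 3 h later. Incubation was 48 h, then CellTiter-Glo luminescence was read. Controls were DMSO (negative) and a cytotoxic aminoketone (positive). Quadruplicates, three independent runs, normalized to controls, nonlinear regression.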

[14] = Drug metabolism in mouse liver microsomes assessed as CYP450 mediated-O-demethylated 7-hydroxy-2-(4-methoxyphenyl)-2H-pyrazolo[4,3-c]quinolin-3(5H)-one metabolite formation after 60 mins by LC-MS analysis; format: ADME; settings: 1 h; how it was run: as §1
HepG2 = assay: Cytotoxicity against human HepG2 cells assessed as reduction in cell viability up to 400 uM after 48 hrs by CellTiter-Glo assay; format: cell-based; settings: hepg2, 48 h; how it was run: as §5
[15] = Tmax in Wistar rat plasma at 10 mg/kg, ip administered as single dose by HPLC-MS/MS analysis; format: ADME, organism-based; how it was run: as §4
[16] = Ratio of brain AUC (0 to t) to plasma AUC (0 to t), Kp of the compound in Wistar rat at 10 mg/kg, ip administered as single dose by HPLC-MS/MS analysis; format: ADME, organism-based
[17] = Terminal elimination half-life in Wistar rat plasma at 10 mg/kg, ip administered as single dose by HPLC-MS/MS analysis; format: ADME, organism-based; settings: read-out: beta t1/2 (converted); how it was run: as §4
[18] = target: GABA-A receptor; alpha-6/beta-3/gamma-2 (Homo sapiens) (UniProt P18507+P28472+Q16445); assay: Positive allosteric modulation of GABA-A receptor alpha6beta3gamma2 (unknown origin) expressed in Xenopus laevis oocytes assessed as potentiation of EC3 GABA induced currents up to 10 uM at -60 mV holding potential by electrophysiological method; format: cell-based; settings: tested as the 2H-labelled form
How it was run: (§6)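 Stage 5–6 defolliculated Xenopus oocytes were injected with 2.5 ng total mRNA per oocyte: α1, α2, α3 or α5 with β3 and γ2 at 1:1:5, and α4 or α6 with β3 and γ2 at 3:1:5. Oocytes were kept ≥36 h at 18 °C in NDE medium before recording. Compounds were co-applied with GABA titrated to EC3-5 for each oocyte. Curves were fitted with the Hill equation; mean ± SEM from ≥3 oocytes across two batches.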

[19] = target: GABA-A receptor; alpha-1/beta-3/gamma-2 (Homo sapiens) (UniProt P14867+P18507+P28472); assay: Positive allosteric modulation of GABA-A receptor alpha1beta3gamma2 (unknown origin) expressed in Xenopus laevis oocytes assessed as potentiation of EC3 GABA induced currents up to 100 uM at -60 mV holding potential by electrophysiological method relative to GABA; format: cell-based; settings: tested as the 2H-labelled form; how it was run: as §6
[20] = target: GABA-A receptor; alpha-2/beta-3/gamma-2 (Homo sapiens) (UniProt P18507+P28472+P47869); assay: Positive allosteric modulation of GABA-A receptor alpha2beta3gamma2 (unknown origin) expressed in Xenopus laevis oocytes assessed as potentiation of EC3 GABA induced currents up to 100 uM at -60 mV holding potential by electrophysiological method relative to GABA; format: cell-based; settings: tested as the 2H-labelled form; how it was run: as §6
[21] = target: GABA-A receptor; alpha-5/beta-3/gamma-2 (Homo sapiens) (UniProt P18507+P28472+P31644); assay: Positive allosteric modulation of GABA-A receptor alpha5beta3gamma2 (unknown origin) expressed in Xenopus laevis oocytes assessed as potentiation of EC3 GABA induced currents up to 100 uM at -60 mV holding potential by electrophysiological method relative to GABA; format: cell-based; settings: tested as the 2H-labelled form; how it was run: as §6
[22] = Solubility of the compound in 0.01M HCl at pH 2 after 2 hrs by LC-MS analysis; format: physicochemical; settings: buffer, pH 2, 2 h
How it was run: (§7)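 10 mg compound dissolved in 2 mL DMAC; 10 μL of this added to 2 mL DI water (pH 7, sonicated) or 2 mL 0.01 M aq HCl (pH 2), held 2 h at 37 °C. Filtered through 0.45 micron filter, then quantified by LC-MS in SIM mode against calibration curves of standards in DMAC (n = 5); n=3.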

[23] = Aqueous solubility of the compound in DI water at pH 7 after 2 hrs by LC-MS analysis; format: physicochemical; settings: buffer, pH 7, 2 h; how it was run: as §7
[24] = target: GABA A receptor alpha-4/beta-3/gamma-2 (Homo sapiens) (UniProt P18507+P28472+P48169); assay: Positive allosteric modulation of GABA-A receptor alpha4beta3gamma2 (unknown origin) expressed in Xenopus laevis oocytes assessed as potentiation of EC3 GABA induced currents up to 100 uM at -60 mV holding potential by electrophysiological method relative to GABA; format: cell-based; settings: tested as the 2H-labelled form; how it was run: as §6
[25] = target: GABA-A receptor; alpha-3/beta-3/gamma-2 (Homo sapiens) (UniProt P18507+P28472+P34903); assay: Positive allosteric modulation of GABA-A receptor alpha3beta3gamma2 (unknown origin) expressed in Xenopus laevis oocytes assessed as potentiation of EC3 GABA induced currents up to 100 uM at -60 mV holding potential by electrophysiological method relative to GABA; format: cell-based; settings: tested as the 2H-labelled form; how it was run: as §6
[26] = target: Muscarinic acetylcholine receptor M4 (Homo sapiens) (UniProt P08173); assay: Displacement of [3H]-QNB from human recombinant M4 receptor expressed in HEK293 cells at 10 uM after 60 to 90 mins by scintillation counting; format: cell-based
How it was run: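 Primary single-concentration radioligand displacement screen run by the NIMH Psychoactive Drug Screening Program across a 46-target panel that includes hERG. The read-out is percent inhibition of specific radioligand binding. Any compound displacing more than 50% of radioligand went on to secondary binding assays to determine Ki.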

Chain of Voltage-gated inwardly rectifying potassium channel KCNH2 (Q12809 whole entry): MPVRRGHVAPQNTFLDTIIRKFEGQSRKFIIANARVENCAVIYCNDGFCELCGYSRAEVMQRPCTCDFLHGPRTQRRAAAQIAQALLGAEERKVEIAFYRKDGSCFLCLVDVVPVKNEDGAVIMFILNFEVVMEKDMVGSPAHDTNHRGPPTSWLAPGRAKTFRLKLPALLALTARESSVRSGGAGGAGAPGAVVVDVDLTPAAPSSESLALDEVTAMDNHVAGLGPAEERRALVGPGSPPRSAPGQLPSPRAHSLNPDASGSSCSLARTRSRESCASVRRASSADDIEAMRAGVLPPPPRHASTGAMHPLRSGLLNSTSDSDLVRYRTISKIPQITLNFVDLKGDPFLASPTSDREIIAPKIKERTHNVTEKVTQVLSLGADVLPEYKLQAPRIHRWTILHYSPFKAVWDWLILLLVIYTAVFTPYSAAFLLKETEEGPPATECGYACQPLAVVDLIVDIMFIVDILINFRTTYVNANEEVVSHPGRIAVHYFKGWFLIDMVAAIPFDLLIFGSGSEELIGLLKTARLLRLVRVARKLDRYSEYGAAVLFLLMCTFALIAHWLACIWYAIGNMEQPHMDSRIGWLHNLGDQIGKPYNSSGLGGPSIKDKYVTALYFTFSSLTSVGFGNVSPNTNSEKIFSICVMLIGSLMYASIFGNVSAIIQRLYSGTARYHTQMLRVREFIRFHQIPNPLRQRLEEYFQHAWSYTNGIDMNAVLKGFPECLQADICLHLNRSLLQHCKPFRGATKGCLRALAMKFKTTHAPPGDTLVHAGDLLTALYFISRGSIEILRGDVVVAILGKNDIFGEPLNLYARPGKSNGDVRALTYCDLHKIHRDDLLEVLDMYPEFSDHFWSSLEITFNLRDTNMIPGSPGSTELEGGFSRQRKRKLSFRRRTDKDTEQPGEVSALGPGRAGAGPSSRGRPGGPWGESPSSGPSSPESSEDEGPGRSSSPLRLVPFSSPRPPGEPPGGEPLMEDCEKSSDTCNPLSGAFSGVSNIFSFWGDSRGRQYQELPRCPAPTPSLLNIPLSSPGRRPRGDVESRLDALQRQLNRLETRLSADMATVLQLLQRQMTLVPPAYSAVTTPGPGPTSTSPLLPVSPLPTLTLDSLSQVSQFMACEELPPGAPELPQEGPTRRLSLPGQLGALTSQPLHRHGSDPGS
Chain of Muscarinic acetylcholine receptor M4 (Homo sapiens) (P08173 whole entry): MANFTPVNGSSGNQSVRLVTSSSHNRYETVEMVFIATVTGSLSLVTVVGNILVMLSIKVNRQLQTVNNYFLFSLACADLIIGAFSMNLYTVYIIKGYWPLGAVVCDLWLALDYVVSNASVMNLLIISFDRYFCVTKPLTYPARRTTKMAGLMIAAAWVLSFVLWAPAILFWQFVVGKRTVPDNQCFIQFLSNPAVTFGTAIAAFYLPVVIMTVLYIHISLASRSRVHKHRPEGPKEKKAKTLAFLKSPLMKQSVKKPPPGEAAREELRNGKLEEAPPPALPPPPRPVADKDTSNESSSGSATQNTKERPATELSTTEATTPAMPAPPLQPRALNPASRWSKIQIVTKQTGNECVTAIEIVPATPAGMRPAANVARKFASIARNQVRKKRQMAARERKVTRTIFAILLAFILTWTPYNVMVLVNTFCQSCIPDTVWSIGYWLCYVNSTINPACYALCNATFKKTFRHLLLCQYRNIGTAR

For `[2H]C([2H])([2H])Oc1ccc2c3nn(-c4ccc(OC)cc4)c(=O)c-3c[nH]c2c1`, the Drug metabolism [1] was “Metabolite_Detected”, the Cmax [2] was 657 ng/g and the Drug metabolism [3] was “Metabolite_Detected”. The remaining at 1 h, 10 µM [4] was 93.2%, the “inhibition (INH)” value [5] was “Not Active” and the half-life [6] was 2.6 h. For the same molecule, the AUC(0-t) at 12 h [7] was 25300 ng·h/mL, the t1/2 (Liver) was 11.1 h and the AUC (Brain) was 4125.92 ng·h/g. The Cmax [8] was 3740 ng/mL, the Drug metabolism [9] was “Metabolite_Detected” and the Tmax [10] was 2.11 h. For the same molecule, the remaining at 1 h, 10 µM [11] was 92%, the Activity (Mus musculus) was “Non-Toxic” and the Drug metabolism [12] was “Metabolite_Detected”. For the same molecule, the Drug metabolism [13] was “Metabolite_Detected”, the Activity (HEK-293T) was “Non-Toxic” and the Drug metabolism [14] was “Metabolite_Detected”. For the same molecule, the Activity (HepG2) was “Non-Toxic”, the Tmax [15] was 1.67 h and the Kp [16] was 0.16. For the same molecule, the half-life [17] was 2.46 h.
In the case of `COc1ccc2c3nn(-c4ccc(OC)nc4)c(=O)c-3c[nH]c2c1`, the Activity [18] is reported as “Active”, the Activity [19] is reported as “inactive” and the remaining at 1 h, 10 µM [4] is reported as 74.8%. The Activity [20] was “inactive”, the Activity [21] was “inactive” and the “inhibition (INH)” value [5] was “Not Active”. The solubility [22] was 115.4 µM (≈ 37.2 µg/mL), the remaining at 1 h, 10 µM [11] was 92.8% and the Activity (Mus musculus) was “Non-Toxic”. For the same molecule, the solubility [23] was 67.2 µM (≈ 21.7 µg/mL), the Activity [24] was “inactive” and the Activity [25] was “inactive”. For the same molecule, the inhibition [26] was “Active”.
